The nature of test [1]: hit retest on RPL19A-GFP reporter strain – cell-based, S. cerevisiae, flow cytometry, cherry picks, mother/daughter gates, confirmation (AID 2270;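 active means GFP response below 50% of the DMSO control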). The note with it: 3 h, at 10 µM, stronger effect = lower value, 100 = same GFP as DMSO wells.
The nature of test [2]: yeast TOR pathway reporter LAP4-GFP change – cell-based, cherry picks, flow cytometry, mother/daughter gates, confirmation (AID 2271;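 active means GFP response above 150% of the DMSO control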;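 further: ratio of sample to DMSO plate mean so 100% equals DMSO level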). The settings on record: S. cerevisiae LAP4-GFP strain, 3 h, at 10 µM, stronger effect = higher value, 100 means same as DMSO control. The procedure, abridged: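 Measured by: GFP by flow cytometry. Test system: GFP-fusion yeast strain. Input: yeast cells seeded at OD600 of 0.2. Timing: 30 °C, 3 h compound incubation, rotating. Buffer or medium: synthetic complete medium for yeast. Benchmarks: DMSO-only negative wells, rapamycin 400 ng/mL positive wells. Compound: 10 µM single dose.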

Test [3] in a line: TOR pathway reporter MEP2-GFP, retest of hits – S. cerevisiae, flow cytometry GFP, cherry picks, confirmation (AID 2272;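 active means GFP response above 150% of the DMSO control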;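 further: ratio of well signal to plate DMSO mean so 100% equals DMSO level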). The note with it: S. cerevisiae MEP2-GFP strain, 3 h, at 10 µM, stronger effect = higher value.
Test [4] in a line: yeast AGP1-GFP fluorescence change, single-dose – cell-based, flow cytometry, S. cerevisiae, cherry picks, confirmation (AID 2273).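 Further: median GFP channel fluorescence over the whole cell population gate.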 The settings on record: S. cerevisiae AGP1-GFP strain, 3 h, at 10 µM.
The nature of test [5]: TOR pathway CIT2 reporter hit retest – S. cerevisiae, GFP fusion, cherry picks, mother/daughter gates, confirmation (AID 2274). The settings on record: S. cerevisiae CIT2-GFP strain, flow cytometry, 3 h, at 10 µM, stronger effect = higher value.
[6] abbreviates: measured here: daughter cell gate.
Where [7] appears, read: measured here: mother cell gate.
[8] abbreviates: measured here: daughter cell gate response.
Setting [9] is: measured here: mother cell gate response.

SMILES strings stand for the structures. The source made the active and inactive calls.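 How the source made its calls, unless noted: active means GFP response above 150% of the DMSO level; inconclusive means fewer than 70 events counted for a yeast strain; inactive means the rest.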

For `Cc1cc(C)c2sc(NC(=O)C3=COCCO3)nc2c1`, the GFP response vs DMSO in test [1] was 95.8% (inactive); in test [1] (setting [6]), 95.5%; in test [1] (setting [7]), 97.9%; in test [3] it was 99.5% (inactive). In addition, the GFP response relative to DMSO in test [2] was 94.2% (inactive); in test [2] (setting [8]), 95%; in test [2] (setting [9]), 96.5%. For the same molecule, the GFP response, % of DMSO in test [4] was 92.5% (inactive); in test [5] it was 102% (inactive); in test [5] (setting [6]), 104%; in test [5] (setting [7]), 101%.
On to `O=C(c1cc(-c2cccc(Cl)c2)on1)N1CCc2ccccc2C1`, for which the GFP response vs DMSO in test [1] was 99.2% (inactive); in test [1] (setting [6]), 100%; in test [1] (setting [7]), 99.5%; in test [3] it was 99% (inactive). In addition, the figures for the GFP response relative to DMSO in test [2], in test [2] (setting [8]) and in test [2] (setting [9]) were 95.7% (inactive), 95.9% and 95.2%, respectively. In addition, the GFP response, % of DMSO in test [4] is 104% (inactive); in test [5] it was 97.3% (inactive); in test [5] (setting [6]) it was 97.4%; in test [5] (setting [7]), 96.8%.
In the case of `Cc1cccc(C(=O)NNC(=S)NC(=O)c2ccccc2)c1`, the GFP response vs DMSO in test [1] was 107% (inactive); in test [1] (setting [6]) it was 110%; in test [1] (setting [7]), 105%; in test [3], 109% (inactive). Moreover, the GFP response relative to DMSO in test [2] is 122% (inactive); in test [2] (setting [8]), 117%; in test [2] (setting [9]) it was 128%. Besides, the GFP response, % of DMSO was 102% (inactive) in test [4], 105% (inactive) in test [5], 116% in test [5] (setting [6]) and 99.7% in test [5] (setting [7]).
With `Fc1ccc(C2CC(c3ccccc3)n3ncnc3N2)cc1` (stereo not given), the GFP response vs DMSO in test [1] was 96.8% (inactive); in test [1] (setting [6]), 95.3%; in test [1] (setting [7]), 98%; in test [3], 100% (inactive). The values for the GFP response relative to DMSO in test [2], in test [2] (setting [8]) and in test [2] (setting [9]) were 93.8% (inactive), 94.1% and 97.2%, respectively. In addition, the GFP response, % of DMSO in test [4] was 94.3% (inactive); in test [5], 92.6% (inactive); in test [5] (setting [6]), 94.8%; in test [5] (setting [7]) it was 91.2%.
`Cc1noc2ncnc(Sc3c(Cl)cccc3Cl)c12`: the GFP response vs DMSO in test [1] is 101% (inactive); in test [1] (setting [6]), 102%; in test [1] (setting [7]), 99.8%; in test [3] it was 100% (inactive). Moreover, the GFP response relative to DMSO in test [2] is 94.1% (inactive); in test [2] (setting [8]), 94.4%; in test [2] (setting [9]), 94%. Further, the GFP response, % of DMSO is 88.6% (inactive) in test [4], 105% (inactive) in test [5], 105% in test [5] (setting [6]) and 104% in test [5] (setting [7]).
On to `O=[N+]([O-])c1ccc(N2N=C(c3ccco3)CC2c2ccccc2)cc1` (stereo not given), for which the GFP response vs DMSO was 104% (inactive) in test [1], 104% in test [1] (setting [6]), 97.7% in test [1] (setting [7]) and 131% (inactive) in test [3]. Further, the GFP response relative to DMSO was 107% (inactive) in test [2], 104% in test [2] (setting [8]) and 108% in test [2] (setting [9]). The GFP response, % of DMSO in test [4] was 99.8% (inactive); in test [5] it was 105% (inactive); in test [5] (setting [6]), 105%; in test [5] (setting [7]), 103%.
Regarding `CCc1ccc2c(c1)C1(NN=C(c3ccccc3)S1)C(=O)N2` (stereo not given), the GFP response vs DMSO in test [1] was 101% (inactive); in test [1] (setting [6]), 99.1%; in test [1] (setting [7]), 97.7%; in test [3], 114% (inactive). Further, the GFP response relative to DMSO was 133% (inactive) in test [2], 125% in test [2] (setting [8]) and 140% in test [2] (setting [9]). In addition, the GFP response, % of DMSO in test [4] is 102% (inactive); in test [5] it was 94.4% (inactive); in test [5] (setting [6]) it was 99.2%; in test [5] (setting [7]) it was 89.5%.
`COc1cc(NC(=O)c2oc3ccccc3c2C)ccc1NC(=O)c1ccco1`: the GFP response vs DMSO in test [1] is 98% (inactive); in test [1] (setting [6]), 97.8%; in test [1] (setting [7]), 98.4%; in test [3], 110% (inactive). Besides, the values for the GFP response relative to DMSO in test [2], in test [2] (setting [8]) and in test [2] (setting [9]) were 97.7% (inactive), 99% and 100%, respectively. The GFP response, % of DMSO is 102% (inactive) in test [4], 98.6% (inactive) in test [5], 97.6% in test [5] (setting [6]) and 99.3% in test [5] (setting [7]).
Take `C(=N\Nc1ccccn1)/c1c[nH]c2ccccc12`: the GFP response vs DMSO in test [1] was 103% (inactive); in test [1] (setting [6]) it was 102%; in test [1] (setting [7]) it was 104%; in test [3] it was 101% (inactive). For the same molecule, the GFP response relative to DMSO in test [2] was 97% (inactive); in test [2] (setting [8]), 95.9%; in test [2] (setting [9]), 96.2%. Further, the GFP response, % of DMSO was 104% (inactive) in test [4], 100% (inactive) in test [5], 99.2% in test [5] (setting [6]) and 98.1% in test [5] (setting [7]).
In the case of `COc1ccc(-c2nc3cccc(C)n3c2NCc2ccco2)cc1OC`, the GFP response vs DMSO in test [1] is 101% (inactive); in test [1] (setting [6]) it was 99.5%; in test [1] (setting [7]) it was 100%; in test [3], 97.2% (inactive). For the same molecule, the GFP response relative to DMSO in test [2] was 100% (inactive); in test [2] (setting [8]), 101%; in test [2] (setting [9]), 101%. The GFP response, % of DMSO is 99.5% (inactive) in test [4], 97.2% (inactive) in test [5], 99.3% in test [5] (setting [6]) and 97.1% in test [5] (setting [7]).
Turning to `COc1ccc(C2N(c3ccc(Cl)cc3)N=C(C(C)=O)N(C)N2C(C)=O)cc1` (stereo not given), the GFP response vs DMSO was 100% (inactive) in test [1], 99.6% in test [1] (setting [6]), 100% in test [1] (setting [7]) and 101% (inactive) in test [3]. Also, the GFP response relative to DMSO in test [2] was 104% (inactive); in test [2] (setting [8]), 101%; in test [2] (setting [9]), 103%. The GFP response, % of DMSO in test [4] was 101% (inactive); in test [5] it was 106% (inactive); in test [5] (setting [6]) it was 106%; in test [5] (setting [7]) it was 106%.
On to `CCCc1[nH]nc2c1C1(C(=O)N(CC)c3ccccc31)C(C#N)=C(N)O2` (stereo not given), for which the GFP response vs DMSO in test [1] was 96.6% (inactive); in test [1] (setting [6]), 95.9%; in test [1] (setting [7]), 96.9%; in test [3] it was 98.3% (inactive). The GFP response relative to DMSO is 96.7% (inactive) in test [2], 97.6% in test [2] (setting [8]) and 94% in test [2] (setting [9]). Moreover, the GFP response, % of DMSO is 98.5% (inactive) in test [4], 101% (inactive) in test [5], 99.1% in test [5] (setting [6]) and 101% in test [5] (setting [7]).
Take `COC(=O)Cc1ccc(OCc2ccc(Cl)nc2)cc1`: the GFP response vs DMSO is 97.8% (inactive) in test [1], 97.5% in test [1] (setting [6]), 98.6% in test [1] (setting [7]) and 97.5% (inactive) in test [3]. The results for the GFP response relative to DMSO in test [2], in test [2] (setting [8]) and in test [2] (setting [9]) were 107% (inactive), 107% and 106%, respectively. The GFP response, % of DMSO was 101% (inactive) in test [4], 95% (inactive) in test [5], 94.6% in test [5] (setting [6]) and 94.5% in test [5] (setting [7]).
In the case of `Cc1nn(C)c(C)c1N1C(=O)c2cccc3c(Br)ccc(c23)C1=O`, the GFP response vs DMSO in test [1] is 103% (inactive); in test [1] (setting [6]), 102%; in test [1] (setting [7]), 103%; in test [3], 207% (active). The GFP response relative to DMSO in test [2] is 136% (inactive); in test [2] (setting [8]), 137%; in test [2] (setting [9]), 134%. The GFP response, % of DMSO in test [4] was 112% (inactive); in test [5], 148% (inactive); in test [5] (setting [6]), 152%; in test [5] (setting [7]), 141%.
As for `COc1ccc(OC)c(NC(=O)c2cccc3c2C(=O)N(C2CCCCC2)C3)c1`, the GFP response vs DMSO in test [1] is 97.8% (inactive); in test [1] (setting [6]), 98.4%; in test [1] (setting [7]), 98.4%; in test [3] it was 98.3% (inactive). In addition, the GFP response relative to DMSO in test [2] was 92.8% (inactive); in test [2] (setting [8]), 92.8%; in test [2] (setting [9]) it was 90.8%. Also, the GFP response, % of DMSO is 97.8% (inactive) in test [4], 101% (inactive) in test [5], 103% in test [5] (setting [6]) and 98.5% in test [5] (setting [7]).

The record behind these values is PubChem BioAssay.
